In publication PMC3438513 (Cancer research, 2012):
“And” between values parts separate entries of the source, which are not always exact repeats. Equal values may be shown once. Read-outs that look alike come from different tables or passages of the source.

Key:
mouse CD1d = target: T1, mouse CD1d (Mus musculus, UniProt P11609); assay type: binding; settings: competitor of Biotinyl PE (2 μg/mL), CD1d dimer
T1 sequence (P11609 22-305 limits assumed): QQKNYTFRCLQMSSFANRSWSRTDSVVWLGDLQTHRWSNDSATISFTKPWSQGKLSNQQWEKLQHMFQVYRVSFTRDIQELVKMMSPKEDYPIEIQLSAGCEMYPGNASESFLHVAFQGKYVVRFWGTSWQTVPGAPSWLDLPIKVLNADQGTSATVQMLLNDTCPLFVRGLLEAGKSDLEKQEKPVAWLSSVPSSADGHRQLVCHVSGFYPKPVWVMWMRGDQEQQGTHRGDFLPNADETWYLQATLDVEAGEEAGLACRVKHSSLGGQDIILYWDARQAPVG
T1 sequence (P01887 21-119 partner): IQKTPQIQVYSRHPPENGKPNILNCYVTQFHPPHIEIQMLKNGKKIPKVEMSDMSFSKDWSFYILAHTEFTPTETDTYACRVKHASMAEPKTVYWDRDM
In short: (§1)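 Plates coated with goat anti-mouse IgG Fc-gamma antibody, then washed three times with PBS/Tween. Added human or mouse CD1d-Ig dimer (5 μg/mL) mixed with competitor lipid and 18:1 biotinyl-PE (2 μg/mL) in PBS. Bound biotinyl-PE detected with HRP-avidin. Biotinyl-PE Kd obtained by titration without competitor, fitted to Y = (Bmax*X)/(Kd + X). Competitor constants derived by curve fitting.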

human CD1d = human CD1d (Homo sapiens, UniProt P15813); assay type: binding
In short: as §1

NKT cells = assay: Staining of NKT cells with lipid-loaded CD1d-Ig dimers; assay type: cell-based; settings: human and mouse CD1d-Ig dimers loaded overnight
In short: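 Human or mouse CD1d-mouse IgG dimer (1 μg) loaded overnight at 37°C with 1.4 μg lipid or ascites in 50 μL PBS. Used to stain 2 × 10^5 NKT cells on ice for 30 min. Cells washed twice in PBS/5% FBS, then stained with PE rat anti-mouse IgG1 (A85-1) on ice for 30 min; anti-human CD3ε-APC added for human cells. Analysed by flow cytometry.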

[1] = test system: α-GalCer-induced NKT cell activation; assay: In vivo α-GalCer-induced serum cytokine production; design: species or system C57BL/6 mice; settings: 1 μg α-GalCer intravenously
In short: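 C57BL/6 mice, 6–8 weeks old, kept pathogen-free. Given α-GalCer 1 μg intravenously, with or without the test ganglioside at several concentrations. Serum taken at 2, 6, 12, 24, 48 and 72 h. IFN-γ measured by sandwich ELISA on two dilutions of pooled sera, reported as mean ± SD.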

[2] = test system: CD1d-mediated activation of NKT cells (hybridomas DN32.D3, N38-3C3, N37-1A12); assay type: cell-based, mouse; settings: 4 h
In short: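 APCs were L cells stably transfected with WT cd1d1 cDNA. Treated with test ganglioside at increasing concentrations for 4 h at 37°C, washed extensively with PBS, then cocultured with hybridomas DN32.D3, N37-1A12 and N38-3C3 for 20–24 h at 37°C. IL-2 measured by sandwich ELISA. Triplicates, mean ± SEM; experiment repeated three times.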

canonical NKT cell = settings: high concentrations; ref [9], [24]; cited from earlier work

## CCCCCCCC/C=C\CCCCCCCC(=O)OC[C@H](COP(=O)(O)OCCNC(=O)CCCCCN)OC(=O)CCCCCCC/C=C\CCCCCCCC [18:1 PE lipid, 1,2-Dioleoyl-sn-Glycero-3-Phosphoethanolamine-N-(hexanoylamine)]
Mouse CD1d; read-out: IC50 in mCD1d
  IC50: 843 ± 181 nM
Human CD1d; read-out: IC50 in hCD1d, competitor of Biotinyl PE (2 μg/mL), CD1d dimer
  IC50: 882 ± 125 nM

## CCCCCCCCCCCCCCCCCCCCCCCCCC(=O)N[C@@H](CO[C@H]1O[C@H](CO)[C@H](O)[C@H](O)[C@H]1O)[C@H](O)[C@H](O)CCCCCCCCCCCCCC [α-GalCer, α-galactosylceramide]
Mouse CD1d; IC50 in mCD1d
  IC50: 95 nM and 95.1 nM
NKT cells
  binding of lipid-loaded CD1d-Ig dimers to NKT cells: bound to NKT cells
Human CD1d
  IC50: 84 ± 10 nM
[1]
  time at which serum IFN-γ production was detectable: 2 h
  time of peak serum IFN-γ production: 24 h
  time of return of serum IFN-γ to baseline: ≤ 48 h

## GT1b
[2]; increasing doses of purified ganglioside, IL-2 (Fig 3A-C)
  inhibition of CD1d-mediated activation of NKT cells: Only GD3 inhibited

## gangliotriaosylceramide [Gg3Cer]
[2]; gangliosides 5μg/ml, IL-2 (Fig 3D)
  reduction in NKT cell activation: only incubation with GD3 resulted in a significant reduction
Canonical NKT cell
  inhibition of canonical NKT cell activation: inhibit canonical NKT cell activation when used at high concentrations
